The target of assay [1] is T1, Subtilisin-like protease 1 (Plasmodium falciparum) (UniProt O61142).
T1 sequence (whole entry): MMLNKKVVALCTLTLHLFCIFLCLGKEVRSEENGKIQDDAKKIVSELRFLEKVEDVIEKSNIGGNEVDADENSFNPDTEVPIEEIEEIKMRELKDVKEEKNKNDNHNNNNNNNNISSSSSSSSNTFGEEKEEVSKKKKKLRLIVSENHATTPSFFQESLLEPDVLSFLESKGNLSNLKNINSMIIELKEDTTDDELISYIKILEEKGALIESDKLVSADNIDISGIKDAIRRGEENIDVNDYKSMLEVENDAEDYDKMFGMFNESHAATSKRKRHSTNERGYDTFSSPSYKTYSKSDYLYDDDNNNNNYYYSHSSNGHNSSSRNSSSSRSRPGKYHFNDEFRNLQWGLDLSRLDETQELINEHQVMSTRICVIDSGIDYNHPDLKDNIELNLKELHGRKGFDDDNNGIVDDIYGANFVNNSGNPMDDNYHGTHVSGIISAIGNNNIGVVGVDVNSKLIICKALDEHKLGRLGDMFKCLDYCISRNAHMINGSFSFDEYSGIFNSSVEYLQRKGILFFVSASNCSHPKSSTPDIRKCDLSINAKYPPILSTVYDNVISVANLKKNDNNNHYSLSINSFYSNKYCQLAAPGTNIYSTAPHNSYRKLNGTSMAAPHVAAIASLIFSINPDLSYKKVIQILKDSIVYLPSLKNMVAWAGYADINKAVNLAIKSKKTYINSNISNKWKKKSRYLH
The assay is described as follows: Inhibition of recombinant Plasmodium falciparum SUB1 using Ac-CKITAQDDEESC-OH as fluorogenic substrate at 1 uM pre-incubated for 5 mins followed by substrate addition and measured every 3 mins for 60 mins by fluorescence based SpectraMax M5e plate reader. Particulars: time 65.0 min.

In assay [2] the target is T2, Subtilisin-like protease 1 (Plasmodium falciparum, UniProt O61142).
T2 sequence (O61142 whole entry): T1 sequence (whole entry)
As to the kind of experiment: Inhibition of recombinant Plasmodium falciparum SUB1 using Ac-CKITAQDDEESC-OH as fluorogenic substrate pre-incubated for 5 mins followed by substrate addition and measured every 3 mins for 60 mins by fluorescence based SpectraMax M5e plate reader. In short, it runs like this:
(§1)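 Chymotrypsin-treated recombinant PfSUB1 stock (228 U/mL) was diluted 1:500 in 20 mM Tris-HCl pH 8.2, 150 mM NaCl, 12 mM CaCl2, 25 mM CHAPS. Inhibitor DMSO stocks (500 to 0.01 μM) were diluted 1:100 and preincubated with enzyme for 5 min. Fluorogenic SERA4st1F-6R12 substrate was then added (0.1 μM final), with ex 552/em 580 nm read every 3 min for 60 min.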

Assay [3] concerns the target T3, Proteasome Macropain subunit MB1 (Homo sapiens, UniProt P28074).
T3 sequence (P28074 whole entry): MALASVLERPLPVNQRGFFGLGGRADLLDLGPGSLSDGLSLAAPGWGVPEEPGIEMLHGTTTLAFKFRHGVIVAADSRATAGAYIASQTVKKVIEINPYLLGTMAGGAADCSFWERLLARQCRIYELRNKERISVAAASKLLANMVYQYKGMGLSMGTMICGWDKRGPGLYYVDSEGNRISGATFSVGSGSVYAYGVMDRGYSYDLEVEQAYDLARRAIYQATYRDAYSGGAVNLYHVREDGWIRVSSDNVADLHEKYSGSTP
As to the kind of experiment: Inhibition of human 20s proteasome beta5 subunit mediated chymotrypsin-like activity using LLVY-R110 as substrate measured every three mins for 1 hr by fluorescence based SpectraMax M5e plate reader. The essentials:
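Purified human 20S proteasome was diluted in TBS pH 7.4 to a 0.44 μM intermediate stock. Serial DMSO dilutions of inhibitor (1 μL) went into a 100 μL reaction with LLVY-R110 substrate, and 1 μL of proteasome stock was added to start.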

The target of assay [4] is T2, Subtilisin-like protease 1. The assay is described as follows: Inhibition of Plasmodium falciparum SUB1. The essentials:
as §1

Assay [5] can be described thus: Selectivity ratio IC50 for human 20s proteasome beta5 subunit mediated chymotrypsin-like activity to IC50 for Plasmodium falciparum SUB1.

Activity calls are given as the source filed them. The calls are words filed in the database; no cut-off is given here.

Regarding `CC(C)C[C@H](NC(=O)[C@H](Cc1ccccc1)NC(=O)c1cnccn1)B(O)O`, the inhibition result in assay [1] was “inactive”.
For the compound `CC[C@H](C)[C@H](NC(=O)[C@@H](NC(=O)c1ccccc1)C1CCCC1)C(=O)NCC(=O)N[C@@H](C)B(O)O`, the IC50 (as a rule, the midpoint of a concentration-inhibition curve) in assay [2] was found to be 3.2 nM.
As to `CC(=O)N[C@H](C(=O)N[C@H](C(=O)NCC(=O)N[C@H]1CCC(=O)OB1O)[C@@H](C)O)C1CCCC1`, the IC50 was found to be 35600 nM in assay [3] and 18.7 nM in assay [4]. In addition, the Ratio IC50 in assay [5] is 1900.
In the case of `CC(=O)N[C@H](C(=O)N[C@H](C(=O)NCC(=O)N[C@@H](C)B(O)O)[C@@H](C)O)C1CCCC1`, in assay [4], the IC50 was 9.3 nM.
`CC[C@H](C)[C@H](NC(=O)[C@@H](NC(=O)c1cc(C)cc(C)c1)C1CCCC1)C(=O)NCC(=O)N[C@H]1CCC(=O)OB1O` registered an IC50 in assay [3] of 1000 nM.

(Values after ChEMBL document CHEMBL5523765, “Peptidic Boronic Acid Plasmodium falciparum SUB1 Inhibitors with Improved Selectivity over Human Proteasome” (J Med Chem, 2024).)
